Active and inactive are the calls of the source. The calls are words filed in the database; no cut-off is given here.
Key:
[1] = biological target: T1, 17-beta-hydroxysteroid dehydrogenase type 1 (Homo sapiens) (UniProt P14061); assay: Inhibition of human recombinant 17beta-HSD1 expressed in HEK293 cell lysate assessed as conversion of radiolabeled estrone to estradiol at 20 uM; assay type: cell-free; parameters: scale not given: the % may be the effect or the level left
T1 sequence (whole entry): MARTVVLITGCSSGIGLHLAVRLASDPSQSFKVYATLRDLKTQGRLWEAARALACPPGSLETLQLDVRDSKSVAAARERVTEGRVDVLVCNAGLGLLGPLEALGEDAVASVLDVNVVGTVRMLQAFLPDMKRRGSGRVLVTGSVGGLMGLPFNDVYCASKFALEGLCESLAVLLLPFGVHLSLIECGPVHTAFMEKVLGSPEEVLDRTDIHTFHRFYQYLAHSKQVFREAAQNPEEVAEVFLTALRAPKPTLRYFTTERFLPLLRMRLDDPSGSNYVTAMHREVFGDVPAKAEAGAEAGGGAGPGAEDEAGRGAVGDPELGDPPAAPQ
Outline: (§1)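 HEK-293 cells transiently transfected with human 17β-HSD1 by calcium phosphate were harvested 48 h later, and the pellets were frozen at -70 °C. Pellets were resuspended in 50 mM potassium phosphate, 20% glycerol and 1 mM EDTA. Conversion of 200 nM radiolabeled estrone to estradiol was measured immediately with 500 µM NADPH. […] DMSO was ≤0.1%. Values are mean ± SD from three independent experiments.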

[2] = biological target: T2, 17-beta-hydroxysteroid dehydrogenase type 2 (Homo sapiens) (UniProt P37059); assay: Inhibition of human recombinant 17beta-HSD2 expressed in HEK293 cell lysate assessed as conversion of radiolabeled estrone to estradiol at 40 uM; assay type: cell-free; parameters: scale not given: the % may be the effect or the level left
T2 sequence (whole entry): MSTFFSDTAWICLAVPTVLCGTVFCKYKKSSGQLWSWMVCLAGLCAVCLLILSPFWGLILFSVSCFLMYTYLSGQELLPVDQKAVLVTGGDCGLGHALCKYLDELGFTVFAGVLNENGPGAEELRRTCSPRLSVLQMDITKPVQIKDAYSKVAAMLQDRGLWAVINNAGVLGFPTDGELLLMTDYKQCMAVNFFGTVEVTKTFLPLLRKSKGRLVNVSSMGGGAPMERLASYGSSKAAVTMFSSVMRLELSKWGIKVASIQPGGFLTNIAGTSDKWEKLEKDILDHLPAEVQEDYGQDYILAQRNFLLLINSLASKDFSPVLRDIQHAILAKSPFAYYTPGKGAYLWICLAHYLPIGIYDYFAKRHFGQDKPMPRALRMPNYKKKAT

[3] = biological target: T3, 17-beta-hydroxysteroid dehydrogenase type 2 (Homo sapiens, UniProt P37059); assay: Inhibition of human recombinant 17beta-HSD2 expressed in HEK293 cell lysate assessed as conversion of radiolabeled estrone to estradiol; assay type: cell-free
T3 sequence (P37059 whole entry): T2 sequence (whole entry)

[4] = biological target: T4, 17-beta-hydroxysteroid dehydrogenase type 1 (Homo sapiens, UniProt P14061); assay: Inhibition of human recombinant 17beta-HSD1 expressed in HEK293 cell lysate assessed as conversion of radiolabeled estrone to estradiol; assay type: cell-free; outline: as §1
T4 sequence (P14061 whole entry): T1 sequence (whole entry)

[5] = biological target: T2, 17-beta-hydroxysteroid dehydrogenase type 2 (Homo sapiens); assay: Inhibition of human recombinant 17beta-HSD2 expressed in HEK293 cell lysate assessed as conversion of radiolabeled estrone to estradiol at 20 uM; assay type: cell-free; parameters: scale not given: the % may be the effect or the level left
[6] = biological target: T5, 17-beta-hydroxysteroid dehydrogenase type 3 (Homo sapiens) (UniProt P37058); assay: Inhibition of human recombinant 17beta-HSD3 expressed in intact HEK293 cells assessed as conversion of androstenedione to testosterone at 20 uM; assay type: cell-based; parameters: scale not given: the % may be the effect or the level left
T5 sequence (whole entry): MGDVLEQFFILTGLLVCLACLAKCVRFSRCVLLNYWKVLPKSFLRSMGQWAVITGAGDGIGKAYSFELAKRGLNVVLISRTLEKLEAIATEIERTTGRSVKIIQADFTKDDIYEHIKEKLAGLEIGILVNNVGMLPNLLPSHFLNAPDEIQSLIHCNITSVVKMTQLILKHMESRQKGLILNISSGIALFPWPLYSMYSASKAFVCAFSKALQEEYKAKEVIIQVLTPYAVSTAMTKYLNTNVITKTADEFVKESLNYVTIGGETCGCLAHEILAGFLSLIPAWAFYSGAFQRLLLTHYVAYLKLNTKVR
Outline: (§2)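 17β-HSD3 or 17β-HSD5 was transiently expressed in HEK-293 cells. Conversion of androstenedione to testosterone was measured in intact cells without added cofactor. Compounds were tested at 20 µM, with final DMSO ≤0.1%. Values are mean ± SD from three independent experiments.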

[7] = biological target: T6, Aldo-keto reductase family 1 member C3 (Homo sapiens) (UniProt P42330); assay: Inhibition of human recombinant 17beta-HSD5 expressed in intact HEK293 cells assessed as conversion of androstenedione to testosterone at 20 uM after 24 hrs; assay type: cell-based; parameters: scale not given: the % may be the effect or the level left; outline: as §2
T6 sequence (whole entry): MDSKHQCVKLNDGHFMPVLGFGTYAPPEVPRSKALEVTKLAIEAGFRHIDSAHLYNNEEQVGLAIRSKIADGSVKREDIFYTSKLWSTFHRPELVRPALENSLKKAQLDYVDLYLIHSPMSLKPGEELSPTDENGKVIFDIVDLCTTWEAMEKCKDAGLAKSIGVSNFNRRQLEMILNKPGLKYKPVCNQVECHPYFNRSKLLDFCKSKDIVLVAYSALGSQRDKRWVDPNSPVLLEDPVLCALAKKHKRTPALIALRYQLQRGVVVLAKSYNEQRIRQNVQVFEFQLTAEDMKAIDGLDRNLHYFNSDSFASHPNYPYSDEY

[8] = biological target: T7, 11-beta-hydroxysteroid dehydrogenase 1 (Homo sapiens, UniProt P28845); assay: Inhibition of human recombinant 11beta-HSD1 expressed in HEK293 cell lysate assessed as conversion of radiolabeled estrone to estradiol at 20 uM; assay type: cell-free; parameters: scale not given: the % may be the effect or the level left
Target sequence in this assay (P28845 whole entry, looked up): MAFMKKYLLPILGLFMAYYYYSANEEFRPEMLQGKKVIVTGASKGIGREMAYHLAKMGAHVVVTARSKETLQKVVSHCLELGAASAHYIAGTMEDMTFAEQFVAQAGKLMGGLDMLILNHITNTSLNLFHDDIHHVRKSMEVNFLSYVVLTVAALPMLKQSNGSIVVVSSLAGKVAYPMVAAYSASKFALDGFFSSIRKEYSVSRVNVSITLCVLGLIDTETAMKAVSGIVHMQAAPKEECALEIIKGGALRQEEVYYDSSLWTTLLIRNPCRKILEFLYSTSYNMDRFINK

[9] = biological target: T7, 11-beta-hydroxysteroid dehydrogenase 1; assay: Inhibition of human recombinant 11beta-HSD1 expressed in HEK293 cell lysate assessed as conversion of radiolabeled estrone to estradiol; assay type: cell-free
Target sequence in this assay (P28845 whole entry): as the sequence (P28845 whole entry, looked up) above

SMILES	Activity [1] [%]	Activity [2] [%]	IC50 [3] [µM]	IC50 [4] [µM]	Activity [5] [%]	Activity [6] [%]	Activity [7]	Activity [8] [%]	IC50 [9] [µM]	Ki [4] [µM]
COc1ccc(-c2coc3cc(O)cc(O)c3c2=O)cc1 [BIOCHANIN]	45	10.1	9.9	–	–	–	–	–	–	–
O=c1c(O)c(-c2ccc(O)cc2)oc2cc(O)cc(O)c12 [KAEMPFEROL]	13	4.83	0.36	1.05	–	–	–	–	–	–
O=C1CC(c2ccccc2O)Oc2ccccc21 (stereo not drawn)	95	50.7	–	–	–	–	–	–	–	–
O=C1CC(c2ccc(O)cc2)Oc2ccccc21 (stereo not drawn)	99	63.6	–	–	–	–	–	–	–	–
CC1(C)[C@@H](O)CC[C@]2(C)[C@H]3C(=O)C=C4[C@@H]5C[C@@](C)(C(=O)O)CC[C@]5(C)CC[C@@]4(C)[C@]3(C)CC[C@@H]12	53	24.5	–	–	–	–	–	–	–	–
O=S1OCC2C(CO1)C1(Cl)C(Cl)=C(Cl)C2(Cl)C1(Cl)Cl (stereo not drawn) [ENDOSULFAN]	25	51.1	–	48.2	–	–	–	–	–	–
O=C1CC(c2ccccc2)Oc2ccccc21 (stereo not drawn)	110	70.7	–	–	–	–	–	–	–	–
Cc1cc(-c2ccc(NS(=O)(=O)c3ccccc3)c(C)c2)ccc1NS(=O)(=O)c1ccccc1	64	–	–	–	56	92	inactive	101	–	–
CCOc1cc(CNC2C(C)=NN=C2S)cc(Br)c1OCC(=O)NC1CCCCC1 (stereo not drawn)	70	–	–	–	105	19	inactive	16	6.2	–
CCCCC(=O)Nc1sc2c(c1C(=O)OCC)CCC(/C=N/O)=C2Cl	76	–	–	–	48	89	inactive	106	–	–
Cc1cc(/C=N/NC(=O)C(O)(c2ccccc2)c2ccccc2)c(C)n1-c1ccc(O)cc1	73	–	–	–	113	76	inactive	90	–	–
O=C1CC(c2ccccc2)Oc2ccc(O)cc21 (stereo not drawn)	102	42.5	–	–	–	–	–	–	–	–
COc1c2c(cc3c1C1Oc4c(ccc(O)c4CC=C(C)C)C1CO3)OC(C)(C)C=C2 (stereo not drawn)	54	–	–	19	86	55	inactive	96	–	–
O=C1C[C@@H](c2ccc(O)cc2)Oc2cc(O)cc(O)c21 [NARINGENIN]	17.2	12.6	14.4	4.96	–	–	–	–	–	–
Cc1cc(OCCOc2ccc(N)cc2)ccc1N1C(N)=NC(N)=NC1(C)C	84	–	–	–	59	99	inactive	99	–	–
COC(C(=O)Nc1ccc(-c2ccc(NC(=O)C(OC)c3ccccc3)c(C)c2)cc1C)c1ccccc1 (stereo not drawn)	84	–	–	–	59	96	inactive	110	–	–
O=c1c(-c2ccc(O)cc2)coc2cc(O)ccc12	35	58.3	–	–	–	–	–	–	–	–

SMILES	Activity [1] [%]	Activity [2] [%]	IC50 [3] [µM]	IC50 [4] [µM]	Activity [5] [%]	Activity [6] [%]	Activity [7]	Activity [8] [%]	IC50 [9] [µM]	Ki [4] [µM]
O=c1cc(-c2ccc(O)cc2)oc2cc(O)cc(O)c12 [APIGENIN]	10	25.2	> 20	0.71	–	–	–	–	–	–
O=c1cc(-c2ccccc2)oc2cc(O)ccc12 [7-HYDROXYFLAVONE]	16	23.1	> 20	5.25	–	–	–	–	–	–
CCOP(=O)(Nc1ccc2c(c1)Cc1c-2cc(Cl)c(NC(C)=O)c1Cl)OCC	90	–	–	–	79	86	84%	87	–	–
O=c1c(-c2ccc(O)cc2)coc2cc(O)cc(O)c12 [GENISTEIN]	17	15.7	–	2.21	–	–	–	–	–	–
Cc1c(/C=N/N=C2\CC[C@H]3[C@@H]4CCc5cc(O)ccc5[C@H]4CC[C@]23C)cnn1C	34	–	–	33	63	75	inactive	81	–	–
O=S(=O)(Nc1ccccc1)c1ccc2c(c1)Cc1cc(S(=O)(=O)Nc3ccccc3)ccc1-2	75	–	–	–	76	80	inactive	56	–	–
CCOc1cc(/C=N/NC(=O)c2ccccn2)c(Br)c(Br)c1O	88	–	–	–	55	95	inactive	68	–	–
CCOc1cc(/C=N/NC(N)=O)c(Br)c(Br)c1OCC(=O)Nc1ccc(C)cc1	16	–	–	5.7	76	96	inactive	70	> 50	–
O=c1cc(-c2ccccc2)oc2cc(O)cc(O)c12	34	32.8	–	–	–	–	–	–	–	–
Cc1cc2c(C(C)C)c(O)c(O)c(C=O)c2c(O)c1-c1c(C)cc2c(C(C)C)c(O)c(O)c(C=O)c2c1O	60	64.8	–	–	–	–	–	–	–	–
O=c1cc(-c2ccccc2)oc2ccccc12	94	63.9	–	–	–	–	–	–	–	–
CCCCN(C)C(=O)CCCCCS[C@@H]1C[C@@H]2[C@H](CC[C@]3(C)[C@@H](O)CC[C@@H]23)c2ccc(O)cc21	–	–	–	0.17	–	–	–	–	–	–
C[C@]12CC[C@@H]3c4ccc(OC5CCCCO5)cc4CC[C@H]3[C@@H]1CC[C@@H]2O (stereo partly drawn)	74	–	–	–	90	57	inactive	365	20	–
O=c1c(O)c(-c2ccc(O)c(O)c2)oc2cc(O)cc(O)c12 [QUERCETIN]	65	6.07	1.54	–	–	–	–	–	–	–
COc1ccc([C@@H]2CC(=O)c3c(O)cc(O)cc3O2)cc1O	44	36.4	–	–	–	–	–	–	–	–
C[C@]12CC[C@@H]3c4ccc(O)cc4CC[C@H]3[C@@H]1C[C@H](CCCCCCCCC(=O)OC[C@H]1O[C@@H](n3cnc4c(N)ncnc43)[C@H](O)[C@@H]1O)[C@@H]2O	–	–	–	–	–	–	–	–	–	0.003
Cc1ccc(S(=O)(=O)N/N=C2\C=C[C@H]3[C@@H]4CC=C5C[C@@H](O)CC[C@]5(C)[C@H]4CC[C@]23C)cc1	63	–	–	47	97	69	45%	9	3.8	–

— ChEMBL document CHEMBL1157467, “Discovery of nonsteroidal 17beta-hydroxysteroid dehydrogenase 1 inhibitors by pharmacophore-based screening of virtual compound libraries” (J Med Chem, 2008)
